Calls of active or inactive are those of the source. No cut-off for these calls is given here. Residues, ends and D or L forms follow the SMILES beside them.
What was measured:
[1] = target: Heat shock protein HSP 90-beta (Homo sapiens) (UniProt P08238); assay: Inhibition of Hsp90 (unknown origin) at 50 uM preincubated for 1 hr followed by denatured luciferase addition measured at 90 mins by bright glo luciferase refolding assay in presence of Hsp70/Hsp40/HOP relative to control
How it was run: (§1)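 Pure-protein refolding: heat-denatured firefly luciferase incubated with 0.5μM hsp90, 1μM hsp70, 0.2μM hsp40 and 0.1μM HOP; compound at 50μM; luciferase activity followed over time, expressed versus control; n=3, mean±SEM.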

[2] = target: Heat shock protein HSP 90-beta (Homo sapiens) (UniProt P08238); assay: Inhibition of Hsp90 (unknown origin) at 50 uM preincubated for 1 hr followed by denatured luciferase addition measured at 105 mins by bright glo luciferase refolding assay in presence of Hsp70/Hsp40/HOP relative to control; how it was run: as §1
[3] = target: T1, Heat shock protein HSP 90 (Oryctolagus cuniculus) (UniProt P11500); assay: Inhibition of Hsp90 in rabbit reticulocyte lysate at 50 uM measured at 75 mins by bright glo luciferase refolding assay relative to control
T1 sequence (whole entry): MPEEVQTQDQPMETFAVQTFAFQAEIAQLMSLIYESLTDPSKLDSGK
How it was run: (§2)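 Heat-denatured firefly luciferase incubated in rabbit reticulocyte lysate, the complete lysate system; compound at 50μM; refolding followed over time by luciferase activity relative to control; n=3, mean±SEM.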

[4] = target: Heat shock protein HSP 90-beta (Homo sapiens) (UniProt P08238); assay: Binding affinity to human Hsp90 assessed as inhibition of interaction with His/GST-tagged recombinant co-chaperone CHIP up to 10 uM preincubated for 1 hr followed by co-chaperone addition measured after 1 hr by Western blotting analysis
How it was run: (§3)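 In vitro binding assay: pure native hsp90 combined with individual purified TPR co-chaperones (Unc45, CHIP, TOM70, Cyp40, FKBP51, FKBP52), with compound added in increasing amounts up to 5 or 10 μM. Co-chaperone–hsp90 association was scored against the compound-free condition.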

[5] = target: Heat shock protein HSP 90-beta (Homo sapiens) (UniProt P08238); assay: Inhibition of human Hsp90 assessed as disruption of interaction with recombinant p23 up to 10 uM by Western blotting analysis
[6] = target: Heat shock protein HSP 90-beta (Homo sapiens) (UniProt P08238); assay: Inhibition of Hsp90 in human HeLa cells assessed as change in Hsp70 protein expression at 5 uM to 50 uM after 30 hours by Western blotting analysis; format: cell-based
How it was run: (§4)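 HeLa cervical carcinoma cells treated at 5μM and 50μM; cell lysates probed for the heat shock response proteins hsp70, hsp90 and HSF1 by western blot, compared with DMSO.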

[7] = target: Heat shock protein HSP 90-beta (Homo sapiens) (UniProt P08238); assay: Inhibition of Hsp90 in human HeLa cells assessed as downregulation of FKBP52 protein level at 40 uM after 30 hours by Western blotting analysis in presence of proteasome inhibitor MG-132; format: cell-based
[8] = target: Heat shock protein HSP 90-beta (Homo sapiens) (UniProt P08238); assay: Inhibition of Hsp90 in human HeLa cells assessed as downregulation of HSF1 protein expression at 5 uM to 50 uM after 30 hours by Western blotting analysis relative to DMSO-treated control; format: cell-based; how it was run: as §4
[9] = target: Heat shock protein HSP 90-beta (Homo sapiens) (UniProt P08238); assay: Inhibition of Hsp90 in human HeLa cells assessed as downregulation of glucocorticoid receptor protein level at 40 uM after 30 hours by Western blotting analysis in presence of proteasome inhibitor MG-132; format: cell-based
[10] = target: Heat shock protein HSP 90-beta (Homo sapiens) (UniProt P08238); assay: Binding affinity to human Hsp90 assessed as inhibition of interaction with His/GST-tagged recombinant co-chaperone TOM70 up to 10 uM preincubated for 1 hr followed by co-chaperone addition measured after 1 hr by Western blotting analysis; how it was run: as §3
[11] = target: Heat shock protein HSP 90-beta (Homo sapiens) (UniProt P08238); assay: Binding affinity to human Hsp90 assessed as inhibition of interaction with His/GST-tagged recombinant co-chaperone Unc45 up to 10 uM preincubated for 1 hr followed by co-chaperone addition measured after 1 hr by Western blotting analysis; how it was run: as §3
[12] = target: Heat shock protein HSP 90-beta (Homo sapiens) (UniProt P08238); assay: Inhibition of Hsp90 (unknown origin) at 50 uM preincubated for 1 hr followed by denatured luciferase addition measured after 2 hrs by bright glo luciferase refolding assay in presence of Hsp70/Hsp40/HOP relative to control
How it was run: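 Purified refolding system: heat-denatured firefly luciferase incubated with 0.5 μM hsp90, 1 μM hsp70, 0.2 μM hsp40 and 0.1 μM HOP plus test agent (1 μM or 50 μM). Luciferase activity was followed over time up to 2 h and expressed relative to control. n=3, mean±SEM.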

[13] = target: Heat shock protein HSP 90-beta (Homo sapiens) (UniProt P08238); assay: Inhibition of Hsp90 in human HeLa cells assessed as downregulation of Hsp90 protein expression at 5 uM to 50 uM after 30 hours by Western blotting analysis relative to DMSO-treated control; format: cell-based; how it was run: as §4
[14] = target: Heat shock protein HSP 90-beta (Homo sapiens) (UniProt P08238); assay: Inhibition of Hsp90 (unknown origin) at 50 uM preincubated for 1 hr followed by denatured luciferase addition measured at 120 mins by bright glo luciferase refolding assay in presence of Hsp70/Hsp40/HOP relative to control; how it was run: as §1
[15] = target: Heat shock protein HSP 90-beta (Homo sapiens) (UniProt P08238); assay: Inhibition of Hsp90 (unknown origin) at 50 uM preincubated for 1 hr followed by denatured luciferase addition measured at 75 mins by bright glo luciferase refolding assay in presence of Hsp70/Hsp40/HOP relative to control; how it was run: as §1
[16] = target: Heat shock protein HSP 90-beta (Homo sapiens) (UniProt P08238); assay: Inhibition of Hsp90 (unknown origin) at 50 uM preincubated for 1 hr followed by denatured luciferase addition measured at 30 mins by bright glo luciferase refolding assay in presence of Hsp70/Hsp40/HOP relative to control; how it was run: as §1
[17] = target: Heat shock protein HSP 90-beta (Homo sapiens) (UniProt P08238); assay: Inhibition of Hsp90 (unknown origin) at 50 uM preincubated for 1 hr followed by denatured luciferase addition measured at 15 mins by bright glo luciferase refolding assay in presence of Hsp70/Hsp40/HOP relative to control; how it was run: as §1
[18] = target: Heat shock protein HSP 90-beta (Homo sapiens) (UniProt P08238); assay: Inhibition of Hsp90 (unknown origin) at 50 uM preincubated for 1 hr followed by denatured luciferase addition measured at 60 mins by bright glo luciferase refolding assay in presence of Hsp70/Hsp40/HOP relative to control; how it was run: as §1
[19] = target: Heat shock protein HSP 90-beta (Homo sapiens) (UniProt P08238); assay: Inhibition of Hsp90 (unknown origin) at 50 uM preincubated for 1 hr followed by denatured luciferase addition measured at 45 mins by bright glo luciferase refolding assay in presence of Hsp70/Hsp40/HOP relative to control; how it was run: as §1
[20] = target: T1, Heat shock protein HSP 90 (Oryctolagus cuniculus); assay: Inhibition of Hsp90 in rabbit reticulocyte lysate at 50 uM measured at 30 mins by bright glo luciferase refolding assay relative to control; how it was run: as §2
[21] = target: T1, Heat shock protein HSP 90 (Oryctolagus cuniculus); assay: Inhibition of Hsp90 in rabbit reticulocyte lysate at 50 uM measured at 60 mins by bright glo luciferase refolding assay relative to control; how it was run: as §2
[22] = target: T1, Heat shock protein HSP 90 (Oryctolagus cuniculus); assay: Inhibition of Hsp90 in rabbit reticulocyte lysate at 50 uM measured at 15 mins by bright glo luciferase refolding assay relative to control; how it was run: as §2
[23] = target: Heat shock protein HSP 90-beta (Homo sapiens) (UniProt P08238); assay: Inhibition of Hsp90 in human HeLa cells assessed as downregulation of FKBP51 protein level at 40 uM after 30 hours by Western blotting analysis in presence of proteasome inhibitor MG-132; format: cell-based
[24] = target: T1, Heat shock protein HSP 90 (Oryctolagus cuniculus); assay: Inhibition of Hsp90 in rabbit reticulocyte lysate at 50 uM measured at 45 mins by bright glo luciferase refolding assay relative to control; how it was run: as §2
[25] = target: T1, Heat shock protein HSP 90 (Oryctolagus cuniculus); assay: Inhibition of Hsp90 in rabbit reticulocyte lysate at 50 uM measured at 90 mins by bright glo luciferase refolding assay relative to control; how it was run: as §2
[26] = target: Heat shock protein HSP 90-beta (Homo sapiens) (UniProt P08238); assay: Binding affinity to human Hsp90 assessed as inhibition of interaction with His/GST-tagged recombinant co-chaperone FKBP51 up to 10 uM preincubated for 1 hr followed by co-chaperone addition measured after 1 hr by Western blotting analysis; how it was run: as §3
[27] = target: Heat shock protein HSP 90-beta (Homo sapiens) (UniProt P08238); assay: Binding affinity to human Hsp90 assessed as inhibition of interaction with His/GST-tagged recombinant co-chaperone CYP40 up to 10 uM preincubated for 1 hr followed by co-chaperone addition measured after 1 hr by Western blotting analysis; how it was run: as §3
[28] = target: Heat shock protein HSP 90-beta (Homo sapiens) (UniProt P08238); assay: Inhibition of Hsp90 in human HeLa cells assessed as change in FKBP51 protein level at 50 uM after 30 hours by Western blotting analysis; format: cell-based
How it was run: (§5)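 HeLa cells treated at 5μM and 50μM; lysates western blotted for FKBP51, FKBP52 and glucocorticoid receptor; bands normalized to GAPDH and compared with DMSO control; n≥3, mean±SEM.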

[29] = target: Heat shock protein HSP 90-beta (Homo sapiens) (UniProt P08238); assay: Binding affinity to human Hsp90 assessed as inhibition of interaction with His/GST-tagged recombinant co-chaperone Cyp40 at 10 uM preincubated for 1 hr followed by co-chaperone addition measured after 1 hr by Western blotting analysis
How it was run: (§6)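 Purified native hsp90 combined with purified TPR co-chaperone (FKBP51, FKBP52, HOP, Unc45, CHIP, Cyp40 or TOM70), with increasing compound, 0–10 μM; hsp90–co-chaperone binding measured across the range.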

[30] = target: Heat shock protein HSP 90-beta (Homo sapiens) (UniProt P08238); assay: Binding affinity to human Hsp90 assessed as inhibition of interaction with His/GST-tagged recombinant co-chaperone TOM70 at 10 uM preincubated for 1 hr followed by co-chaperone addition measured after 1 hr by Western blotting analysis; how it was run: as §6
[31] = target: Heat shock protein HSP 90-beta (Homo sapiens) (UniProt P08238); assay: Binding affinity to human Hsp90 assessed as inhibition of interaction with His/GST-tagged recombinant co-chaperone CHIP at 10 uM preincubated for 1 hr followed by co-chaperone addition measured after 1 hr by Western blotting analysis; how it was run: as §6
[32] = target: Heat shock protein HSP 90-beta (Homo sapiens) (UniProt P08238); assay: Inhibition of Hsp90 in human HeLa cells assessed as downregulation of FKBP52 protein level at 50 uM after 30 hours by Western blotting analysis; format: cell-based; how it was run: as §5

Sequence of Heat shock protein HSP 90-beta (Homo sapiens) (P08238 whole entry): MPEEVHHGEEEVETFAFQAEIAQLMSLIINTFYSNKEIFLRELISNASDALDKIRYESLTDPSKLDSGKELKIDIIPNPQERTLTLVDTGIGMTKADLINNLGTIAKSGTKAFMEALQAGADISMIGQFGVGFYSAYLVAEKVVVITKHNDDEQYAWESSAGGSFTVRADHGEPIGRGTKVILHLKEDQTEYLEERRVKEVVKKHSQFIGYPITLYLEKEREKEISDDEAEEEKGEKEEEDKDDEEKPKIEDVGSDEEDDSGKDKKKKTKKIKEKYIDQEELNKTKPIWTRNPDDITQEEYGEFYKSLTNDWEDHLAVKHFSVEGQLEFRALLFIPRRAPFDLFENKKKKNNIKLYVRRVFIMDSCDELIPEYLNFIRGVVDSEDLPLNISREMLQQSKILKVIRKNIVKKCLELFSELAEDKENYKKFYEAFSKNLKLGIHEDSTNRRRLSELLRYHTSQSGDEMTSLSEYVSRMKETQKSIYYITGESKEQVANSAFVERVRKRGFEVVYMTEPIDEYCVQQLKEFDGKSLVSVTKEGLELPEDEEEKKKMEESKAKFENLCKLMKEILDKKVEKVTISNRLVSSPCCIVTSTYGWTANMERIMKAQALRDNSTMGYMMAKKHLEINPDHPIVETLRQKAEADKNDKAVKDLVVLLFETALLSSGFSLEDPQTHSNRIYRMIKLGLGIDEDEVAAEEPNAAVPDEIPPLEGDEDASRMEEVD

| Structure (SMILES) | RLU [1] | RLU [2] | RLU [3] | inhibition [6] | inhibition [8] | inhibition [13] | RLU [14] | RLU [15] | RLU [16] | RLU [17] | RLU [18] | RLU [19] | RLU [20] | RLU [21] | RLU [22] | RLU [24] | RLU [25] | further results |
| --- | --- | --- | --- | --- | --- | --- | --- | --- | --- | --- | --- | --- | --- | --- | --- | --- | --- | --- |
| CC(C)C[C@@H]1NC(=O)[C@H](C(C)C)N(C)C(=O)[C@@H](CC(C)C)NC(=O)[C@@H](Cc2ccccc2)NC(=O)[C@@H]([C@H](OCc2ccccc2)c2ccccc2)NC1=O (HELM PEPTIDE1{[O=C([C@H](N[*:1])[C@H](OCc1ccccc1)c1ccccc1)[*:2]].[dF].[dL].[meV].L}$PEPTIDE1,PEPTIDE1,1:R1-5:R2$$$V2.0) | 8670 | 8800 | 25300 | Active | 50% | 50% | 9190 | 7810 | 4360 | 3800 | 6340 | 5700 | 10800 | 21800 | 5240 | 16800 | 29600 | inhibition [4]: Active; inhibition [5]: Active; inhibition [7]: Active; inhibition [9]: Active; inhibition [10]: Active; inhibition [11]: Active; inhibition [12]: 55%; inhibition [23]: Active; inhibition [26]: Active; inhibition [27]: Active |
| CO[C@H]1[C@H](OC(=O)c2ccc(C)[nH]2)[C@H](O)[C@@H](Oc2ccc3c(O)c(NC(=O)c4c[nH]c(C(=O)Nc5c(O)c6ccc(O[C@H]7OC(C)(C)[C@@H](OC)[C@H](OC(=O)c8ccc(C)[nH]8)[C@@H]7O)c(C)c6oc5=O)c4C)c(=O)oc3c2C)OC1(C)C | 520 | 467 | 22000 | Active | 50% | 50% | 417 | 540 | 565 | 519 | 497 | 498 | 10600 | 19200 | 4670 | 15500 | 25400 | inhibition [28]: Active; inhibition [29]: Active; inhibition [30]: Active; inhibition [31]: Active; inhibition [32]: Active |
